For 23 compounds, Activity results are on record in ChEMBL document CHEMBL1148708, “4-amino-5-substituted-3(2H)-pyridazinones as orally active antinociceptive agents: synthesis and studies on the mechanism of action” (2007).

Holding throughout (format): functional
Assay [1] is filed under the species Mus musculus. As to the kind of experiment: Antinociceptive activity in Swiss albino mouse assessed as reduction of number of writhing after 30 mins relative to control. The method in brief: (§1)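 Writhing counted in the mouse abdominal constriction test after a chemical noxious stimulus. Compounds given per os 30 min before testing. Controls received CMC vehicle. Activity expressed as reduction in number of writhes versus controls.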

The species named for assay [2] is Mus musculus. As to the kind of experiment: Effect on Swiss albino mouse assessed as decrease in number of falls in 30 sec after 45 mins of treatment by Rota-Rod test. The method in brief:
(§2)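 Rotarod test in mice: falls from the rotating rod counted over 30 s, before treatment and at 15, 30 and 45 min after oral dosing. CMC vehicle controls.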
A general note: Falling from the rotarod earlier than controls is read as motor impairment.

The species entered for assay [3] is Rattus norvegicus. As to the kind of experiment: Increase in noradrenaline release in Sprague-Dawley rat cerebral cortex after 30 mins by microdialysis technique. The method in brief:
(§3)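 Rat cerebral cortex microdialysis under chloral hydrate anesthesia (400 mg/kg) in a stereotaxic frame, using a vertical concentric probe perfused with solution containing MgCl₂ and 4 mM KCl. About 18 h after surgery, dialysate collected every 20 min and stored at -80 °C. Noradrenaline measured by HPLC with electrochemical detection. Release expressed against a baseline averaged from three samples taken just before drug dosing.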

The species named for assay [4] is Mus musculus. Nature of the assay: Effect on Swiss albino mouse assessed as decrease in number of falls in 30 sec after 30 mins of treatment by Rota-Rod test. The method in brief:
as §2

The species entered for assay [5] is Mus musculus. Nature of the assay: Effect on Swiss albino mouse assessed as decrease in number of falls in 30 sec after 15 mins of treatment by Rota-Rod test. The procedure, abridged: as §2
For assay [6], the system named is Mus musculus. Nature of the assay: Effect on Swiss albino mouse assessed as decrease in number of falls in 30 sec at 10 mg/kg, po after 15 mins by Rota-Rod test. The procedure, abridged:
as §2

Assay [7] has as its system Mus musculus. As to the kind of experiment: Antinociceptive activity in Swiss albino mouse assessed as number of writhing in presence of yohimbine at 10 mg/kg, po after 30 mins relative to control. The procedure, abridged: (§4)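 Mouse abdominal constriction (writhing) test with a chemical pain stimulus. Test drugs given orally 30 min before the test. Yohimbine given at 3 mg kg^-1 ip as α2-adrenoceptor antagonist pretreatment. Writhes counted and compared with CMC vehicle controls. Values are the mean of at least two experiments.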
(Writhing tests count abdominal constrictions after an irritant is injected.)

For assay [8], the system named is Rattus norvegicus. As to the kind of experiment: Increase in noradrenaline release in Sprague-Dawley rat cerebral cortex at 10 mg/kg, po after 30 mins by microdialysis technique. The procedure, abridged:
as §3

For assay [9], the system named is Mus musculus. Nature of the assay: Effect on Swiss albino mouse assessed as decrease in number of falls in 30 sec at 10 mg/kg, po after 30 mins by Rota-Rod test. The procedure, abridged: as §2
The test system of assay [10] is Mus musculus. Nature of the assay: Effect on Swiss albino mouse assessed as decrease in number of falls in 30 sec at 10 mg/kg, po after 45 mins by Rota-Rod test. The method in brief:
as §2

Assay [11] has as its system Mus musculus. As to the kind of experiment: Antinociceptive activity in Swiss albino mouse assessed as reduction of number of writhing at 10 mg/kg, po after 30 mins relative to control. The procedure, abridged:
as §1

In assay [12] the test system is Mus musculus. Nature of the assay: Effect on Swiss albino mouse assessed as decrease in number of falls in 30 sec at 3 mg/kg, po after 15 mins by Rota-Rod test. The procedure, abridged: as §2
Assay [13] deals with Mus musculus. As to the kind of experiment: Effect on Swiss albino mouse assessed as decrease in number of falls in 30 sec at 3 mg/kg, po after 30 mins by Rota-Rod test. The procedure, abridged: as §2
Assay [14] has as its system Mus musculus. As to the kind of experiment: Antinociceptive activity in Swiss albino mouse assessed as reduction of number of writhing at 3 mg/kg, po after 30 mins relative to control. The procedure, abridged:
as §1

Assay [15] relates to Mus musculus. As to the kind of experiment: Effect on Swiss albino mouse assessed as decrease in number of falls in 30 sec at 3 mg/kg, po after 45 mins by Rota-Rod test. The procedure, abridged: as §2
In assay [16] the test system is Mus musculus. As to the kind of experiment: Antinociceptive activity in Swiss albino mouse assessed as number of writhing in presence of yohimbine at 3 mg/kg, po after 30 mins relative to control. The method in brief:
as §4

Assay [17] has as its system Mus musculus. Nature of the assay: Antinociceptive activity in Swiss Albino mouse assessed as number of writhing in presence of yohimbine at 20 mg/kg, po after 30 mins relative to control. The method in brief: as §4
The test system of assay [18] is Mus musculus. As to the kind of experiment: Effect on Swiss albino mouse assessed as decrease in number of falls in 30 sec at 20 mg/kg, po after 15 mins by Rota-Rod test. The method in brief: as §2
Assay [19] concerns Mus musculus. As to the kind of experiment: Effect on Swiss albino mouse assessed as decrease in number of falls in 30 sec at 20 mg/kg, po after 45 mins by Rota-Rod test. The procedure, abridged: as §2
In assay [20] the test system is Mus musculus. As to the kind of experiment: Antinociceptive activity in Swiss albino mouse assessed as reduction of number of writhing at 20 mg/kg, po after 30 mins relative to control. The method in brief: as §1
The subject of assay [21] is Mus musculus. As to the kind of experiment: Effect on Swiss albino mouse assessed as decrease in number of falls in 30 sec at 20 mg/kg, po after 30 mins by Rota-Rod test. The procedure, abridged: as §2
The subject of assay [22] is Mus musculus. As to the kind of experiment: Effect on Swiss albino mouse assessed as decrease in number of falls in 30 sec at 30 mg/kg, po after 15 mins by Rota-Rod test. The procedure, abridged: as §2
Assay [23] has as its system Mus musculus. As to the kind of experiment: Antinociceptive activity in Swiss albino mouse assessed as reduction of number of writhing at 30 mg/kg, po after 30 mins relative to control. The procedure, abridged: as §1
Assay [24] has as its system Mus musculus. As to the kind of experiment: Effect on Swiss albino mouse assessed as decrease in number of falls in 30 sec at 30 mg/kg, po after 30 mins by Rota-Rod test. The method in brief:
as §2

Assay [25] concerns Mus musculus. Nature of the assay: Antinociceptive activity in Swiss albino mouse assessed as number of writhing in presence of yohimbine at 30 mg/kg, po after 30 mins relative to control. The method in brief: as §4
Assay [26] relates to Mus musculus. Nature of the assay: Effect on Swiss albino mouse assessed as decrease in number of falls in 30 sec at 30 mg/kg, po after 45 mins by Rota-Rod test. The procedure, abridged:
as §2

Assay [27] concerns Rattus norvegicus. As to the kind of experiment: Increase in noradrenaline release in Sprague-Dawley rat cerebral cortex at 30 mg/kg, po after 30 mins by microdialysis technique. The procedure, abridged: as §3
In assay [28] the test system is Rattus norvegicus. As to the kind of experiment: Increase in noradrenaline release in Sprague-Dawley rat cerebral cortex at 3 mg/kg, po after 30 mins by microdialysis technique. The method in brief: as §3
Assay [29] concerns Rattus norvegicus. As to the kind of experiment: Increase in noradrenaline release in Sprague-Dawley rat cerebral cortex at 20 mg/kg, po after 30 mins by microdialysis technique. The procedure, abridged: as §3

Consider `CC(=O)[O-].O=CC(O)C(O)C(O)C(O)CO.[Na+]` (stereo not given), for which the Activity in the assay listed under Mus musculus [1] was 33.2; in the assay filed under Mus musculus [2] it was 2.2; in the assay filed under Rattus norvegicus [3], 100%; in the assay filed under Mus musculus [4], 3; in the assay listed under Mus musculus [5] it was 3.6.

On to `Cc1nc(-c2c(-c3ccccc3)nn(C)c(=O)c2N)cs1`, for which the Activity was 3.8 in the assay with Mus musculus [6]; 33.6 in the assay on Mus musculus [7]; 181.3% with Rattus norvegicus [8]; 2.7 with Mus musculus [9]; 2 in the assay with Mus musculus [10]; 14.7 with Mus musculus [11].

Turning to `C=Cc1c(-c2ccccc2)nn(C)c(=O)c1NCC`, the Activity in the assay with Mus musculus [12] was 3.4; in the assay on Mus musculus [13], 2.3; in the assay with Mus musculus [14] it was 17.4; with Mus musculus [15], 1.9; with Mus musculus [16], 28.1.

On to `C=Cc1c(-c2ccccc2)nn(CCCC)c(=O)c1NC`, for which the Activity with Mus musculus [17] amounted to 31.9; with Mus musculus [18], 4; in the assay on Mus musculus [19], 2.5; in the assay with Mus musculus [20] it was 21.6; in the assay with Mus musculus [21], 3.3.

Take `Cc1nn(C)c(=O)c(N)c1-c1ccn(C)n1`: the Activity with Mus musculus [22] is reported as 3.9; in the assay with Mus musculus [23], 15.9; in the assay on Mus musculus [24], 2.6; in the assay with Mus musculus [25], 31.7; in the assay with Mus musculus [26], 1.8; with Rattus norvegicus [27] it was 188.5%.

As to `Cn1nc(-c2ccccc2)c(-c2cc[nH]n2)c(N)c1=O`, the Activity with Mus musculus [12] is recorded as 3.7; in the assay on Mus musculus [13], 2.8; in the assay with Mus musculus [14], 15.9; in the assay with Mus musculus [15] it was 2.3; in the assay on Mus musculus [16], 26.5; in the assay with Rattus norvegicus [28], 168.4%.

On to `C=Cc1c(-c2ccncc2)nn(CCCC)c(=O)c1N`, for which the Activity is listed as 35.3 in the assay on Mus musculus [20] and 97.5% with Rattus norvegicus [29].

For the compound `C=Cc1c(C)nn(CCCC)c(=O)c1N`, the values for the Activity in the assay with Mus musculus [20] and in the assay with Rattus norvegicus [29] were 36.7 and 95.9%, respectively.

With `C=Cc1c(-c2cccs2)nn(CCCC)c(=O)c1N`, the Activity with Mus musculus [20] turned out to be 25.2.

Turning to `C=Cc1c(-c2ccc(F)cc2)nn(CCCC)c(=O)c1N`, the Activity with Mus musculus [20] turned out to be 33.6.

In the case of `C=Cc1c(-c2ccc(F)cc2)nn(C)c(=O)c1N`, the Activity with Mus musculus [20] worked out at 27.2.

In the case of `C=Cc1c(C2CCCC2)nn(C)c(=O)c1N`, the Activity in the assay on Mus musculus [11] was 27.7.

As to `C=Cc1c(C2CCCCC2)nn(C)c(=O)c1N`, the Activity with Mus musculus [6] worked out at 4.1; with Mus musculus [7], 32.5; in the assay with Rattus norvegicus [8] it was 182.1%; in the assay with Mus musculus [9] it was 3.4; in the assay with Mus musculus [10] it was 2.9; in the assay with Mus musculus [11], 14.4.

For `CCN(CC)c1c(-c2ccn(C)n2)c(-c2ccccc2)nn(C)c1=O`, in the assay on Mus musculus [20], the Activity is 27.1.

As to `Cc1nnc(-c2c(-c3ccccc3)nn(C)c(=O)c2N)o1`, the Activity with Mus musculus [12] was determined as 2.7; in the assay on Mus musculus [13], 2.3; with Mus musculus [14] it was 19.5; in the assay on Mus musculus [15] it was 1.5; in the assay on Mus musculus [16] it was 34.2.

As to `C=Cc1c(-c2ccncc2)nn(C)c(=O)c1N`, the Activity was found to be 34.1 in the assay on Mus musculus [17]; 3.5 in the assay with Mus musculus [18]; 2.1 in the assay on Mus musculus [19]; 18.7 in the assay with Mus musculus [20]; 2.8 in the assay with Mus musculus [21].

For `C=Cc1c(-c2ccc(Br)cc2)nn(C)c(=O)c1N`, the Activity in the assay with Mus musculus [20] was found to be 35.7; in the assay on Rattus norvegicus [29], 107%.

On to `C=Cc1c(C)nn(C)c(=O)c1NC`, for which the Activity came to 3.7 in the assay with Mus musculus [6]; 32 with Mus musculus [7]; 2.5 in the assay with Mus musculus [9]; 2 in the assay with Mus musculus [10]; 17.6 in the assay on Mus musculus [11].

As to `C=Cc1c(C)nn(C)c(=O)c1NCC`, the Activity in the assay on Mus musculus [6] is 3.9; in the assay on Mus musculus [7], 29; with Rattus norvegicus [8], 176.2%; in the assay on Mus musculus [9], 3.2; in the assay on Mus musculus [10] it was 2.5; with Mus musculus [11], 16.8.

As to `Cn1ccc(-c2c(-c3ccccc3)nn(C)c(=O)c2N)n1`, the Activity with Mus musculus [12] is 4.2; with Mus musculus [13] it was 3.1; with Mus musculus [14] it was 13.6; in the assay with Mus musculus [15] it was 2.3; in the assay on Mus musculus [16] it was 31.1; with Rattus norvegicus [28], 190.1%.

With `CCNc1c(-c2ccn(C)n2)c(-c2ccccc2)nn(C)c1=O`, the Activity with Mus musculus [17] stood at 29.6; with Mus musculus [18], 2.6; in the assay with Mus musculus [19], 2.1; with Mus musculus [20], 14.1; in the assay with Rattus norvegicus [29], 173.7%; in the assay with Mus musculus [21], 1.8.

Consider `C=Cc1c(-c2cccs2)nn(C)c(=O)c1N`, for which the Activity with Mus musculus [20] turned out to be 30.2.

With `COC(=O)[C@@H]1[C@H]2C[C@H]3c4[nH]c5ccccc5c4CCN3C[C@@H]2CC[C@@H]1O` [YOHIMBINE], in the assay with Mus musculus [16], the Activity was determined as 31.7.
